Screening results from PubChem BioAssay.
Compounds with a hit are over-represented: about 1.6% of the library has one in this group of screens.
TCR CD3 inh – human TCR-CD3 binding inhibition; TAMRA-labeled TCR probe fluorescence, biochemical; inhibition, % at 9.4 µM; 0.37% of 360,000 active; AID 651800;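 also: recombinant mutant TCR 2C K166C tagged with TAMRA read by polarization; 0% = receptor in buffer alone and 100% = receptor with positive control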
RBBP9 inh – blocks human serine hydrolase RBBP9; O75884; recombinant RBBP9, FP-Rh probe fluorescence polarization; inhibition, % at 7.94 µM; 0.2% of 220,000 active; AID 1515;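 active = inhibition above the campaign mean of all tested compounds plus 3 SD, cut at about 14% in these data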;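 also: plate controls were DMSO wells with RBBP9 for no effect and wells lacking RBBP9 protein for full effect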
Target sequence (O75884 whole entry, looked up): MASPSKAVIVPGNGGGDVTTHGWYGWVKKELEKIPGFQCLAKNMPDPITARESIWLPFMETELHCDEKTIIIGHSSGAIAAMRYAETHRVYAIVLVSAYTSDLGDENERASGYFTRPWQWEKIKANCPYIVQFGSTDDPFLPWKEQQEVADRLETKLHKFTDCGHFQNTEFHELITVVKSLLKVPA
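Test system: recombinant human RBBP9; Timing: 30 min then 45 min, 25 °C; Detection: fluorescence polarization; Control set: RBBP9 with DMSO as uninhibited control, no-protein wells as full inhibition; Compound dosing: one concentration, 7.94 µM nominal, 0.794% DMSO; Probe or stimulus: FP-Rh activity-based probe, 375 nM before mixing.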
eIF4H FP inh – inhibitors of RNA binding by human eIF4H; Q15056; eIF4H fluorescence polarization binding assay; inhibition, % at 35 µM; 0.94% of 290,000 active; AID 2012; call rule not given here;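 also: calls also rest on retests at 20 µM and on dose response follow-up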
PABP1 MLLE inh – inhibitors of microRNA-mediated deadenylation, human PABP1 MLLE binding. AID 588489. GST-MLLE / FITC-PAM2 fluorescence polarization. P11940. 0.36% of 360,000 active. inhibition, % at 20 µM; in the data active = inhibition above about 35%, passing the limit was not always enough;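 also: plate controls were DMSO wells with GST-MLLE for no effect and wells lacking GST-MLLE protein for full effect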
PABP polyA inh – PABP-poly(A) binding inhibition; 1% of 290,000 active; P11940; calls only at 35 µM; PABP-poly(A) RNA binding, fluorescence polarization; call rule not given here;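 also: calls also rest on retests at 20 µM and on dose response follow-up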
BSA probe FL – BSA probe counter-screen for TCR-CD3 inhibitors | inhibition, % at 9.4 µM | shares compounds with TCR CD3 inh | 10% of 1,200 active | TAMRA-labeled BSA probe fluorescence counterscreen | AID 652035; in the data active = inhibition above about 23%;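 also: 0% = buffer low control and 100% = reference high control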
TCR-CD3 inh conf – confirmation of human TCR-CD3 interaction inhibitors. 48% of 1,200 active. shares compounds with TCR CD3 inh. AID 652036. inhibition, % at 9.4 µM. TAMRA-labeled TCR probe fluorescence binding assay
* marks the source's active call; other numbers are inactive results; i = inactive; ? = inconclusive; nt = no result shown; + = active, no number. Rule as the data show it, unless noted: active = inhibition above about 19%; inactive = the rest.

SMILES | TCR CD3 inh | RBBP9 inh | eIF4H FP inh | PABP1 MLLE inh | PABP polyA inh | BSA probe FL | TCR-CD3 inh conf
Cc1ccc2c(c1)c1c3n2CCN(C(=O)CN2CCN(C)CC2)C3CCC1 (stereo not given) | 1 | -2 | 17 | -2 | i | nt | nt
Cc1ccc(C(=O)CCC(=O)NNC(=O)c2ccccc2O)cc1 | 21* | nt | nt | -3 | nt | -14 | 23*
O=C(NC12CC3CC(CC(C3)C1)C2)c1ccc(=O)oc1 | -3 | -1 | -2 | 10 | i | nt | nt
COc1cccc(C(=O)NNC(=O)c2ccc3ccccc3c2O)c1 | 40* | nt | nt | -3 | nt | -7 | 36*
C/C(=N\NC(=S)NCC(C)(C)C)c1cc(F)cc(F)c1O | 27* | 2 | 0 | 21 | i | -11 | 1
C/C(=N\NC(=O)c1ccc(CN2CCc3ccccc3C2)cc1)c1ccccc1O | 25* | -2 | 0 | -10 | i | -11 | 18
Cc1ccccc1NC(=O)N(C)[C@H]1C[C@H]2c3[nH]c4c(-c5ccc6c(c5)OCO6)cccc4c3CCN2C(=O)[C@H]1[C@H](C)O | 2 | nt | nt | nt | nt | nt | nt
Cn1c(=O)c(-c2cc(=O)[nH][nH]2)c(O)c2ccccc21 | 19* | -19 | 11 | 24 | i | -9 | 17
COc1ccc(C(=O)NNC(=S)NC(=O)c2ccc(Cl)cc2)cc1 | 17 | nt | nt | nt | nt | nt | nt
NC(=S)NN=Cc1ccc(-c2ccc(S(=O)(=O)Nc3ncccn3)cc2)o1 | 9 | nt | nt | 5 | nt | nt | nt
COc1ccc(NC(=O)NNC(=O)c2ccc3ccccc3c2O)cc1OC | 51* | nt | 5 | -8 | i | -7 | 46*
C=CCN=C1NC(c2ccccc2C(F)(F)F)C(C(=O)OC)=C(C)N1Cc1ccccc1C(F)(F)F (stereo not given) | -2 | nt | nt | nt | nt | nt | nt
Nc1ccc2c(c1)C/C(=C/c1ccco1)C2=O | 22* | -4 | 93* | -31 | + | 1 | 1
CCN(CC)S(=O)(=O)c1ccc(C(=O)NCc2ccc3c(c2)cc(C)n3C)cc1 | 74* | 1 | 20 | 46* | i | -5 | -1
C[C@]12c3[nH]c4ccc(Cl)cc4c3CCN1C(=O)[C@@H](CC(=O)NCCN1CCOCC1)C[C@@H]2C(=O)N1CCCCC1 | 36* | nt | nt | -2 | nt | 3 | 2
Cc1nonc1NC(=O)CSc1nc(C23CC4CC(CC(C4)C2)C3)nc2ccccc12 | 20* | 2 | -14 | 0 | i | 4 | 9
CCCCCC(=O)NNC(=S)NC(C)=O | -6 | -6 | 3 | 12 | i | nt | nt
CCOC(=O)c1c(C)[nH]c(C(=O)C(C)OC(=O)c2ccc(NC(=O)CC#N)cc2)c1C (stereo not given) | 52* | nt | nt | -12 | nt | 5 | 6
CC(/C=C/c1ccccc1)=N\NC(=O)CCc1ccccc1 | -2 | -2 | -1 | -5 | i | nt | nt
C[C@@H]1CN([C@@H](C)CO)C(=O)CCCn2cc(nn2)CO[C@H]1CN(C)C(=O)c1ccncc1 | 1 | nt | nt | nt | nt | nt | nt
CCn1c(C)nc2cc(C(=O)NNC(=S)NC(=O)c3ccccc3)ccc21 | 34* | 0 | -1 | 20 | + | -6 | 28*
CC(=O)N(C)C1(c2nnnn2CCOC(=O)Nc2ccc(Cl)cc2)CCCCC1 | 30* | 1 | 4 | 4 | i | 1 | 2
COc1cccc2c1C(=O)c1c(O)c3c(c(O)c1C2=O)CC(O)(C(C)=O)CC3OC1CC(O)C(O)C(C)O1 (stereo not given) | 134* | nt | nt | i | nt | 180* | 142*
Cc1ccc(C(=O)OCC(=O)NNC(=O)COc2ccc(Cl)cc2)c(O)c1 | 27* | nt | nt | 5 | nt | 1 | 12
Cc1cccc(C(=O)NNC(=O)c2c(-c3ccccc3Cl)noc2C)c1O | 29* | nt | 5 | 4 | i | -1 | 16
SMILES | TCR CD3 inh | RBBP9 inh | eIF4H FP inh | PABP1 MLLE inh | PABP polyA inh | BSA probe FL | TCR-CD3 inh conf
CC12C=CC(C)(C3C(=O)NC(=O)C31)C1C3C(=O)NC(=O)C3C12 (stereo not given) | 4 | nt | nt | nt | nt | nt | nt
Cc1cc(C)n2nc(CNS(=O)(=O)c3ccc(C(C)(C)C)cc3)nc2n1 | -13 | nt | nt | -13 | nt | nt | nt
N=C1/C(=C/c2cccn2-c2ccc([N+](=O)[O-])cc2)C(=O)N=C2SC=CN12 | -1 | -3 | 15 | -5 | i | nt | nt
O=C(N[C@H](C(=O)N1CCC[C@H]1C(=O)NCc1ccccc1)C1CCCCC1)c1ccc(Cl)c(Cl)c1 | 1 | nt | nt | nt | nt | nt | nt
Cc1ccc(NC(=O)c2cc3ccccc3o2)cc1S(=O)(=O)N(C)C | 5 | 2 | -6 | -3 | i | nt | nt
CCOc1ccc(C2C(C#N)=C(N)Oc3cc(C)n(Cc4ccco4)c(=O)c32)cc1OC (stereo not given) | 2 | -8 | 9 | 12 | i | nt | nt
COC(=O)[C@]12C[C@H](CC(=O)NCc3ccc(C)o3)C(=O)N(Cc3ccccc3)C1=C[C@H](C1CCCC1)O[C@@H]2C | 6 | nt | nt | nt | nt | nt | nt
COc1ccc(S(=O)(=O)N(C)C[C@H]2Oc3ccc(NC(=O)Nc4ccc(C(F)(F)F)cc4)cc3C(=O)N([C@H](C)CO)C[C@@H]2C)cc1 | 34* | nt | nt | -10 | nt | 24* | 47*
C/C(=C\C(=O)c1ccc(Br)cc1)NNC(=O)c1ccc(O)cc1 | 35* | nt | -2 | 2 | i | -12 | 27*
COCCCNC(=S)N/N=C/c1ccc(O)cc1 | 2 | -6 | -4 | 19 | i | nt | nt
COC(=O)C1=C(C)N(Cc2cccc(C(F)(F)F)c2)C(=NCc2ccccc2C(F)(F)F)NC1c1cccc(C(F)(F)F)c1 (stereo not given) | 10 | nt | nt | nt | nt | nt | nt
Cc1c(NC(=S)N/N=C/c2cc([N+](=O)[O-])ccc2O)c(=O)n(-c2ccccc2)n1C | 32* | 1 | 49 | 1 | i | -5 | 31*
COc1ccc(N2C(=O)c3[nH]nc(-c4ccccc4)c3C2c2ccc(F)cc2)cc1 (stereo not given) | 0 | nt | nt | nt | nt | nt | nt
COCCn1c(=NC(=O)c2cc(-c3cccs3)nc3ccccc23)sc2cc(S(N)(=O)=O)ccc21 | 29* | -57 | 0 | -36 | i | 2 | 21*
CCCCCCCCN1C(=O)[C@H](CC(=O)NCc2ccc(C)o2)C[C@@]2(C(=O)OCC)CCC=C12 | 2 | nt | nt | nt | nt | nt | nt
Cc1ccc2nc(-c3ccc(C#N)cc3)c(Cc3cccc(F)c3)n2c1 | 4 | nt | nt | nt | nt | nt | nt
CC(=O)CSc1ncnc2sc3c(c12)CCC3 | -1 | -5 | 4 | -7 | i | nt | nt
C=CCNC(=S)NNC(=O)c1ccc(Br)cc1 | -9 | -1 | -11 | -5 | i | nt | nt
CCCC(=Nc1ccc(N)cc1)C1=C(O)C(C(=O)OC)C(C)(C)CC1=O (stereo not given) | 67* | 2 | 57* | 10 | + | 8 | 8
Cc1ccc(-c2ccccc2NC(=O)CS(=O)CC(=O)Nc2ccc(C)c(Cl)c2)o1 (stereo not given) | 85* | nt | 22 | 25 | i | 11 | 6
O=C(CC1CCCC1)NNC(=O)c1ccccc1O | 29* | nt | nt | 20 | nt | -15 | 23*
O=C(COC(=O)CCCCCN=C1NS(=O)(=O)c2ccccc21)Nc1ccc(Cl)c(Cl)c1 | 19* | -50 | 2 | 4 | i | 7 | 10
COc1ccc([N+](=O)[O-])cc1/C=N/NC(=O)CNC(=O)c1cccc(F)c1 | -4 | -4 | -2 | -5 | i | nt | nt
